Source: ChEMBL document CHEMBL3352149, “Promiscuity and selectivity in covalent enzyme inhibition: a systematic study of electrophilic fragments” (J Med Chem, 2014)
Calls of active or inactive are those of the source. The rule behind the calls is not given here.

Key:
Escherichia coli [1] = assay: Inhibition of Escherichia coli MetAP at 25 uM after 20 mins by HPLC analysis
Method in brief: (§1)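 Endpoint assay. Enzyme (50 nM) was preincubated with 25 μM compound for 20 min at 37 °C in 50 mM Tris pH 7.5, 100 mM NaCl, 100 μM CoCl2, 0.075% BSA. MGMM substrate (400 μM) was then added for 15 min (human MetAP-1) or 20 min (E. coli MetAP). Reactions were stopped with TFA. GMM product was quantified by RP-HPLC, UV 214 nm. Triplicate.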

[2] = target: Methionine aminopeptidase 1 (Homo sapiens) (UniProt P53582); assay: Inhibition of human MetAP at 25 uM after 20 mins by HPLC analysis; method in brief: as §1
Escherichia coli [3] = assay: Inhibition of wild-type Escherichia coli MurA compound preincubated for 10 mins before substrate addition at 25 uM measured after 15 mins by LC-MS method
Escherichia coli [4] = assay: Inhibition of wild-type Escherichia coli MurB compound preincubated for 10 mins before substrate addition at 25 uM measured after 15 mins by LC-MS method
Method in brief: (§2)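 E. coli wild-type enzyme (4 nM) was preincubated with 25 μM compound for 10 min at 37 °C. Enzymatically generated nucleotide-sugar substrate (~200 μM) plus ATP (~200 μM), or NADPH 200 μM for MurB, was added for 10 min. Reactions were started with amino-acid cosubstrate (MurC–F) or EP-UNAG (MurB), run 15 min at 37 °C, and quenched with formic acid. Product was measured by negative-ESI LC-MS EIC peak area. MgCl2: MurC 10, MurD/E 2, MurF 5 mM; MurB had 5 mM KCl. All in 50 mM NH4HCO3, 0.07% BSA, 1% DMSO; triplicate.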

Escherichia coli [5] = assay: Inhibition of wild-type Escherichia coli MurC compound preincubated for 10 mins before substrate addition at 25 uM measured after 15 mins by LC-MS method; method in brief: as §2
Escherichia coli [6] = assay: Inhibition of wild-type Escherichia coli MurD compound preincubated for 10 mins before substrate addition at 25 uM measured after 15 mins by LC-MS method; method in brief: as §2
Escherichia coli [7] = assay: Inhibition of wild-type Escherichia coli MurE compound preincubated for 10 mins before substrate addition at 25 uM measured after 15 mins by LC-MS method; method in brief: as §2
Escherichia coli [8] = assay: Inhibition of wild-type Escherichia coli MurF compound preincubated for 10 mins before substrate addition at 25 uM measured after 15 mins by LC-MS method; method in brief: as §2
[9] = GSH reactivity of the compound assessed as adducts formation by RP-HPLC analysis
Method in brief: (§3)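 Fresh aqueous glutathione (10 mM solution) was added to 50 mM Tris-maleate buffer, pH 7.5. The reaction was started with compound from 10 mM DMSO stock (final 250 μM). Mixtures were followed by reversed-phase HPLC on an ODS column with a gradient to 100% B; rate constants are given in l·mol⁻¹·s⁻¹.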

Escherichia coli [10] = assay: Induction of covalent MurA enzyme adduct formation preincubated with UNAG substrate for 10 mins compound treated at 300 uM after 1 hr by ESI-MS analysis
Method in brief: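 E. coli MurA (25 μM) preincubated with UNAG 300 μM for 10 min at 37 °C, then test compound added at 300 μM. Incubation ran 60 min at 37 °C in 50 mM NH₄HCO₃, pH 7.9. Samples were spin-desalted on Sephadex G-25, then analysed by flow-injection positive-mode ESI-MS for enzyme adducts. Untreated enzyme served as control.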

Escherichia coli [11] = assay: Induction of covalent MurE enzyme adduct formation preincubated with UNAG substrate for 10 mins compound treated at 300 uM after 1 hr by ESI-MS analysis
Escherichia coli [12] = assay: Induction of covalent MetAP enzyme adduct formation at 300 uM after 1 hr by ESI-MS analysis
Method in brief: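 E. coli MetAP (25 μM) was incubated with 300 μM compound for 60 min at 37 °C in 50 mM NH4HCO3, pH 7.9, with 200 μM CoCl2. Untreated enzyme served as control. Samples were spin-desalted on Sephadex G-25 and analysed by flow-injection ESI-MS in positive mode (isocratic water/acetonitrile 95/5 with 0.1% formic acid), looking for covalent adducts.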

HeLa = assay: Cytotoxicity against human HeLa cells assessed as reduction in cell viability after 24 hrs by CellTiter-Blue assay; type: cell-based
Method in brief: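 HeLa cells seeded in triplicate at 5×10^3 cells/well and grown 24 h at 37 °C/5% CO2. Compounds at varying concentrations were added as a 2x stock in phenol-red-free DMEM with FBS, penicillin/streptomycin, sodium pyruvate and L-glutamine, then left 24 h. Medium was replaced with CellTiter-Blue medium for 3 h. A570/A610 was read after background subtraction, as % of untreated controls; EC50 derived.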

[13] = target: Genome polyprotein (dengue virus type 2) (UniProt P12823); assay: Inhibition of Dengue virus serotype 2 NS2B-NS3 protease at 50 uM
[14] = target: Genome polyprotein (West Nile virus) (UniProt P06935); assay: Inhibition of West Nile virus NS2B-NS3 protease at 50 uM
Prothrombin (Bos taurus) = Prothrombin (Bos taurus) (UniProt P00735); assay: Inhibition of Bovine thrombin using Boc-Val-Pro-Arg-AMC as substrate compound preincubated at 25 uM for 15 mins by fluorescence assay
Method in brief: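 Bovine thrombin (final 10 nM) was preincubated 15 min with 25 μM compound in 50 mM Tris-HCl pH 7.5, 150 mM NaCl, 0.05% Tween 20. The reaction was started with Boc-Val-Pro-Arg-AMC (50 μM final). Fluorescence (ex 355/em 460 nm) was monitored continuously for 10 min; activity taken as slope (RFU/s). Triplicate.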

[15] = GSH reactivity of the compound assessed as adducts formation meaured over 3 hrs by RP-HPLC analysis; method in brief: as §3
[16] = GSH reactivity of the compound assessed as half life by RP-HPLC analysis
Escherichia coli [17] = assay: Induction of covalent MurB enzyme adduct formation preincubated with UNAG substrate for 10 mins compound treated at 300 uM after 1 hr by ESI-MS analysis

Sequence of Genome polyprotein (West Nile virus) (P06935 whole entry): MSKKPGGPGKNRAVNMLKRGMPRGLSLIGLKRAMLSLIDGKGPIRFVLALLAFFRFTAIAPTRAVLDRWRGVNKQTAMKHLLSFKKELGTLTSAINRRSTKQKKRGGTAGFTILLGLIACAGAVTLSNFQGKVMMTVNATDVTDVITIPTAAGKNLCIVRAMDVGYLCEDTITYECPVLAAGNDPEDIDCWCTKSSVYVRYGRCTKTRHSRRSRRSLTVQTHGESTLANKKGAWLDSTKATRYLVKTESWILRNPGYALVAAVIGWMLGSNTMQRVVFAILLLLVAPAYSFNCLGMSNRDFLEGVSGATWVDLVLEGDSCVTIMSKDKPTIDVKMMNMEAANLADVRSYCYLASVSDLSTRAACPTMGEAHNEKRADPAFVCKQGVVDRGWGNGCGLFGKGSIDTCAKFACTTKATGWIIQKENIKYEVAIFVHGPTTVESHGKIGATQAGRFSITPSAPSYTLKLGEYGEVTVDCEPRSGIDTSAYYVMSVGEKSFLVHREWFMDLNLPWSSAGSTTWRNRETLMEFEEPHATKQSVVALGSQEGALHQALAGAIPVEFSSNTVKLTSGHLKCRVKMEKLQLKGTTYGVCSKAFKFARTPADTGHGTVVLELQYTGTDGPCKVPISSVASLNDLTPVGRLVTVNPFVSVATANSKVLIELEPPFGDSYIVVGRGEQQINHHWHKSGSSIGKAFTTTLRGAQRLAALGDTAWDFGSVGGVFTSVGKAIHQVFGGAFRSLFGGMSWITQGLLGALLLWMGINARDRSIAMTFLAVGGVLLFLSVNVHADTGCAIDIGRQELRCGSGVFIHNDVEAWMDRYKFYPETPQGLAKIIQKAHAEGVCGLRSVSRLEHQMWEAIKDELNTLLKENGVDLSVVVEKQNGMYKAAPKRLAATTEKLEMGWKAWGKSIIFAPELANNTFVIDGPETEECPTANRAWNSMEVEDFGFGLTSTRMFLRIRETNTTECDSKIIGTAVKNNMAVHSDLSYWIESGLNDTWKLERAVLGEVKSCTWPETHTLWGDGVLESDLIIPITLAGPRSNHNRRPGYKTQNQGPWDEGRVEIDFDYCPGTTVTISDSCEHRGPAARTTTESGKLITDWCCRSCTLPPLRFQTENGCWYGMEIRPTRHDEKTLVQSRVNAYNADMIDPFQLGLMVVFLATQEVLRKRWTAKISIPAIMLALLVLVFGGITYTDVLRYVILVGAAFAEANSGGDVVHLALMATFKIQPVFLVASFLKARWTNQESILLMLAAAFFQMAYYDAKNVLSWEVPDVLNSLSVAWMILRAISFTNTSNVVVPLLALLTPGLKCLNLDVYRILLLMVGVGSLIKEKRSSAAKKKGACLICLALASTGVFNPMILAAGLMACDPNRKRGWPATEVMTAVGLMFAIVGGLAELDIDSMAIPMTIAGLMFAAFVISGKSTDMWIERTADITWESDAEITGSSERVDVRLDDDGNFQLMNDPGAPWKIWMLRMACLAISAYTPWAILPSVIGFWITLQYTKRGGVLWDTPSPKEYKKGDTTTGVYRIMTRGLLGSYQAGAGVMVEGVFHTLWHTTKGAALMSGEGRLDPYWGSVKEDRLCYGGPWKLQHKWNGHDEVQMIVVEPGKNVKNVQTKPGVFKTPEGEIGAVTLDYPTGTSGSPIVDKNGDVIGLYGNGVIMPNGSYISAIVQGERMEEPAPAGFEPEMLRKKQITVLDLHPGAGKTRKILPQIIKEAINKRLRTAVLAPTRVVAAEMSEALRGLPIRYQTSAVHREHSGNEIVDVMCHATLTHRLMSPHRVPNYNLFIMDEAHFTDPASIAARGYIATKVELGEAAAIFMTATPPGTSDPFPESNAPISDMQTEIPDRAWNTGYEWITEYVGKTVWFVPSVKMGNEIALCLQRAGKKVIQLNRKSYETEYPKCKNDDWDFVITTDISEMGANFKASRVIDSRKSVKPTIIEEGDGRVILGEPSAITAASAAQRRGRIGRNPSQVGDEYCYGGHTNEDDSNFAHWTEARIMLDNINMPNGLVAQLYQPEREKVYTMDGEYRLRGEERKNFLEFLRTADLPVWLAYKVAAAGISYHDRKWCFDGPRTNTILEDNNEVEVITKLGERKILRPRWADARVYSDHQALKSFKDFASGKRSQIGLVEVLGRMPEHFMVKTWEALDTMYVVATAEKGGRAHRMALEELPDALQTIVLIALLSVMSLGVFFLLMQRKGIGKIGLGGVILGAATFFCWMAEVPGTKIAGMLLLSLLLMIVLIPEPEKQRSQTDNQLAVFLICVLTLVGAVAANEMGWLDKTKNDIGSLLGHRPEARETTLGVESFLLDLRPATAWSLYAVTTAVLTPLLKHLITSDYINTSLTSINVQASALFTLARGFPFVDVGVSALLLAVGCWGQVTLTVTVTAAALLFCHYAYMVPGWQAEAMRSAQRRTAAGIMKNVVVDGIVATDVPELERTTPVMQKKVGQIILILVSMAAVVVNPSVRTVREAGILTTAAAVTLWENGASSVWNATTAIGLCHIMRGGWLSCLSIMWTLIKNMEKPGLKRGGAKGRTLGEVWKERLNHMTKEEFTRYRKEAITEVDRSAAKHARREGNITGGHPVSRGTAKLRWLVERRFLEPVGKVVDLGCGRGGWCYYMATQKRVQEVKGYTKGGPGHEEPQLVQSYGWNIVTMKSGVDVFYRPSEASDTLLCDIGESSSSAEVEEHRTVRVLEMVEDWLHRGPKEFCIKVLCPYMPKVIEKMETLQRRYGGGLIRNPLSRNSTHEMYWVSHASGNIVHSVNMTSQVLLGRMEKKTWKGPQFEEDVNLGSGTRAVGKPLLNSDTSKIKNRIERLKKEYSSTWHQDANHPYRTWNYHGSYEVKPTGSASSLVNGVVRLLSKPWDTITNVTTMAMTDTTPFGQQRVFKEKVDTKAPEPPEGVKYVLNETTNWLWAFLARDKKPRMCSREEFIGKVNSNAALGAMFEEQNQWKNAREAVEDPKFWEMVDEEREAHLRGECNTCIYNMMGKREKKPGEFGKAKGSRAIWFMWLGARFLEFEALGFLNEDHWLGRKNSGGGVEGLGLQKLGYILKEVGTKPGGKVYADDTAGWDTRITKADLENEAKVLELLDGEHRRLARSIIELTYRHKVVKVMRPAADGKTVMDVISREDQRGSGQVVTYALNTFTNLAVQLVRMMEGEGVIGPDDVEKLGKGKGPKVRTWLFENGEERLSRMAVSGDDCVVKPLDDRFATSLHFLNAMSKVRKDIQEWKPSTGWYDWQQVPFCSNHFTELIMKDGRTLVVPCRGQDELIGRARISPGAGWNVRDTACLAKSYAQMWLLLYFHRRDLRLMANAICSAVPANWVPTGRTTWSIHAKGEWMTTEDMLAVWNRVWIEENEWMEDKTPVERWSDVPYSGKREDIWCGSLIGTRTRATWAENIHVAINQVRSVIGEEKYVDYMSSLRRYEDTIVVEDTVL

| Compound | inhibition (Escherichia coli [1]) [%] | inhibition [2] [%] | inhibition (Escherichia coli [3]) [%] | inhibition (Escherichia coli [4]) [%] | inhibition (Escherichia coli [5]) [%] | inhibition (Escherichia coli [6]) [%] | inhibition (Escherichia coli [7]) [%] | inhibition (Escherichia coli [8]) [%] | Activity [9] [L/mol/s] | Activity (Escherichia coli [10]) | Activity (Escherichia coli [11]) [L/mol/s] | Activity (Escherichia coli [12]) [L/mol/s] | EC50 (HeLa) [µM] | inhibition [13] [%] | inhibition [14] [%] | inhibition (Prothrombin (Bos taurus)) [%] | Activity [15] [%] | T1/2 [16] [h] | Activity (Escherichia coli [17]) [L/mol/s] |
| --- | --- | --- | --- | --- | --- | --- | --- | --- | --- | --- | --- | --- | --- | --- | --- | --- | --- | --- | --- |
| N#CCC(=O)Nc1ccccc1 | < 15 | < 15 | < 15 | < 15 | < 15 | < 15 | 23 | < 15 | < 0.1 | inactive | < 0.1 | < 0.1 | > 100 | < 15 | < 15 | < 15 | – | – | – |
| C=CC(=O)Nc1ccccc1 | < 15 | < 15 | < 15 | < 15 | < 15 | < 15 | < 15 | < 15 | < 0.1 | inactive | < 0.1 | < 0.1 | > 100 | < 15 | < 15 | < 15 | < 5 | – | – |
| CCCCNC(=O)C[S+](C)C | < 15 | < 15 | < 15 | < 15 | < 15 | < 15 | 29 | < 15 | – | – | < 0.1 | – | > 100 | < 15 | < 15 | < 15 | – | – | – |
| O=C(CCl)Nc1ccccc1 | < 15 | < 15 | < 15 | < 15 | < 15 | < 15 | < 15 | < 15 | < 0.1 | inactive | < 0.1 | < 0.1 | 20.9 | < 15 | < 15 | < 15 | – | – | – |
| O=C(Nc1ccccc1)C1CC(Br)=NO1 (stereo unspecified) | < 15 | < 15 | < 15 | < 15 | < 15 | < 15 | < 15 | < 15 | < 0.1 | inactive | < 0.1 | < 0.1 | > 100 | < 15 | < 15 | < 15 | – | > 200 | – |
| O=C(Nc1ccc(F)cc1)C1CC(Br)=NO1 (stereo unspecified) | < 15 | < 15 | < 15 | < 15 | < 15 | < 15 | 23 | 21 | < 0.1 | – | – | – | – | < 15 | < 15 | < 15 | – | > 200 | – |
| COc1ccc(NC(=O)C2CC(Br)=NO2)cc1 (stereo unspecified) | < 15 | < 15 | < 15 | < 15 | < 15 | < 15 | 18 | < 15 | < 0.1 | – | – | – | – | < 15 | 21 | < 15 | – | > 200 | – |
| O=C(Nc1ccccc1)n1ccnc1 [IMIDAZOLE-1-CARBOXYLIC ACID PHENYLAMIDE] | < 15 | < 15 | < 15 | < 15 | < 15 | < 15 | < 15 | < 15 | < 0.1 | inactive | < 0.1 | < 0.1 | > 100 | < 15 | < 15 | < 15 | – | – | – |
| O=C(NCc1ccccc1)C1CC(Br)=NO1 (stereo unspecified) | < 15 | < 15 | < 15 | 18 | < 15 | 16 | < 15 | 15 | < 0.1 | – | – | – | – | < 15 | < 15 | < 15 | – | > 200 | – |
| O=C(Nc1ccc([N+](=O)[O-])cc1)C1CC(Br)=NO1 (stereo unspecified) | 28 | < 15 | < 15 | < 15 | < 15 | < 15 | 44 | < 15 | < 0.1 | – | < 0.1 | < 0.1 | 73.4 | < 15 | < 15 | < 15 | – | > 200 | < 0.1 |
| CCCCNC(=O)C1CC(Br)=NO1 (stereo unspecified) | < 15 | < 15 | < 15 | < 15 | < 15 | < 15 | 27 | < 15 | < 0.1 | – | – | – | > 100 | < 15 | < 15 | < 15 | – | > 200 | – |
| O=C(Nc1ccc(F)cc1)n1ccnc1 | < 15 | < 15 | 28 | < 15 | < 15 | < 15 | < 15 | < 15 | < 0.1 | – | – | – | – | < 15 | < 15 | < 15 | – | – | < 0.1 |
| C[S+](C)CC(=O)Nc1ccccc1 | < 15 | < 15 | < 15 | < 15 | < 15 | < 15 | 32 | < 15 | – | inactive | < 0.1 | < 0.1 | > 100 | < 15 | < 15 | < 15 | – | – | – |
| O=C(NC1CCCC1)C1CC(Br)=NO1 (stereo unspecified) | < 15 | < 15 | < 15 | < 15 | < 15 | 15 | 16 | < 15 | < 0.1 | – | – | – | – | < 15 | < 15 | < 15 | – | > 200 | – |
